OX1R antag-1: antagonists of human orexin 1 receptor; CHO/OX1R cells, Fluo-8 calcium fluorescence, orexin A; hit rate 0.43% among 330,000; O43613; inhibition, % at 5 µM;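 active = inhibition above its plate's threshold, mean inhibition of all tested compounds on the plate plus 3 SD, cut at about 37% in these data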;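 also: 0% = orexin A challenge wells and 100% = SB-334867-A antagonist wells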
Target sequence (O43613 whole entry, looked up): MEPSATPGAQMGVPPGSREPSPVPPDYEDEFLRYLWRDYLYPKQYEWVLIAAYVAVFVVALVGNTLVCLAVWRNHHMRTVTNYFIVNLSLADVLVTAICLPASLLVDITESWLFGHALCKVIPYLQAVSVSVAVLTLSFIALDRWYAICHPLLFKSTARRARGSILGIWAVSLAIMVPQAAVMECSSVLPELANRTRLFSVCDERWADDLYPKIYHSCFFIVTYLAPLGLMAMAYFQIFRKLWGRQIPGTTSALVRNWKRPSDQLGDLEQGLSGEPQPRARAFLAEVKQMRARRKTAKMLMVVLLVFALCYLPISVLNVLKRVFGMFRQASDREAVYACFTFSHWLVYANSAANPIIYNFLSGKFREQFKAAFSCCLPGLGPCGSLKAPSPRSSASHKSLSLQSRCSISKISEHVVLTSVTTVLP
TAAR1 antagonist: antagonists of human TAAR1; hit rate 1.5% among 360,000; inhibition, % at 3 µM; Q96RJ0; AID 624466; CHO RD-HGA16 TAAR1, Fluo-8 calcium fluorescence, antagonist;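 active = inhibition above a per-plate cutoff, the mean inhibition of test compounds on that plate plus 3 SD, cut at about 49% in these data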;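 also: 0% = DMSO plus EC80 beta-PEA response and 100% = DMSO alone without agonist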
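Test system: hTAAR1-expressing CHO RD-HGA16 cells, Gα16-coupled; Probe or stimulus: EC80 β-phenethylamine stimulus; Compound dosing: single nominal final test compound concentration of 3 µM; Timing: 140 s kinetic read after compound, 140 s after agonist; Signal: Fluo-8 calcium-sensitive fluorescence; Measure: % inhibition of agonist calcium response; Controls: DMSO and EC80 PEA controls.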
OX1R antag-2: blocks the human orexin 1 receptor; O43613; OX1R-expressing cells, FRET antagonist read-out; inhibition, % at 6.6 µM; hit rate 1.8% among 330,000; in the data active = inhibition mostly above about 38%, no sharp cut-off; inactive = mostly below about 40%;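 also: 0% = agonist challenge alone and 100% = reference antagonist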
TAAR1 agonist: human TAAR1 agonism; CHO RD-HGA16 TAAR1, Fluo-8 calcium fluorescence; vehicle wells 0%, saturating PEA agonist 100%; activation, % at 3 µM; hit rate 0.99% among 360,000; Q96RJ0;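 active = activation above the mean activation of all test compounds in the run plus 3 SD, cut at about 38% in these data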
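Signal – calcium-sensitive Fluo-8 signal, excitation 470-495, emission 515-575 nm · System – RD-HGA16 (CHO) cells co-expressing Gα16 and hTAAR1 · Incubation – 17-24 h seeding, 75 min 37 °C dye, 30 min RT · Compound dosing – 3 µM single concentration · Repeats – no replicates (n 1)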
CHO parental Ca: counter-screen for OX1R antagonists: effect in parental CHO cells; inhibition, % at 5.6 µM; parental CHO-K1, ATP-induced calcium, Fluo-8 fluorescence; hit rate 0.63% among 330,000;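 active = inhibition above that plate's mean sample inhibition plus 3 SD, cut at about 26% in these data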;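 also: 0% = ATP-challenged DMSO wells and 100% = DMSO wells without ATP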
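Assay system: parental CHO cells; Read-out basis: percent inhibition of ATP-evoked calcium rise, normalized to controls; Benchmarks: ATP and no-ATP DMSO wells; Compound dosing: single nominal dose of 5.6 µM per compound; Signal: Fluo-8 calcium dye fluorescence; Also added: ATP as calcium-mobilizing challenge; Repeats: singlicate.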
GPR7 antag: human neuropeptides B/W receptor 1 antagonism | inhibition, % at 4.4 µM | AID 1861 | GPR7-expressing cells, fluorescence antagonist assay | hit rate 1.1% among 290,000; in the data active = inhibition above about 16%, passing the limit was not always enough;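 also: cells stimulated with the agonist NPW; 0% = agonist with vehicle and 100% = vehicle without agonist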
Target sequence (P48145 whole entry, looked up): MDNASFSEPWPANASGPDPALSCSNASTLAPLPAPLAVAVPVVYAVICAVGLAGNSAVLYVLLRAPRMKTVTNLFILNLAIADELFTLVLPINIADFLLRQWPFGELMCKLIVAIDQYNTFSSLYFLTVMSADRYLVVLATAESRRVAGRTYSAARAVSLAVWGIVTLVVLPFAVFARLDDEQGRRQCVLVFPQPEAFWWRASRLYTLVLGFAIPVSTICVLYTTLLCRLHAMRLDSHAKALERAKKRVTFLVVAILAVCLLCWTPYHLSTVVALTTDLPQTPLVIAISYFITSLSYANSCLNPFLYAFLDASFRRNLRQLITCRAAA
The depositor's hits bear a star; · = not tested or not shown. The list is not random: actives were taken first. Their share in the collection is about 4.5%.

SMILES	OX1R antag-1	TAAR1 antagonist	OX1R antag-2	TAAR1 agonist	CHO parental Ca	GPR7 antag
COc1ccc(OC)c(NC(=O)c2nc(S(=O)(=O)Cc3ccccc3)ncc2Cl)c1	25.5	52.0*	20.7	1.1	37.2	1.2
O=C(NC1CC2CCCC(C1)N2C(=O)Nc1ccc(Cl)c(C(F)(F)F)c1)C1CC1 (centres undefined)	-23.1	-1.3	27.8	4.9	-21.7	-2.9
CC(=O)Nc1ccc(Nc2ncc([N+](=O)[O-])c(Nc3ccc(NC(C)=O)cc3)n2)cc1	-15.3	-8.9	9.3	-3.1	-11.0	-8.3
CC1=C(C(=O)N(C)C)CC(CC(=O)NCCc2ccccn2)C(=O)N1Cc1ccc(F)cc1 (centres undefined)	·	-10.1	·	41.0*	·	·
CCN(CC)S(=O)(=O)c1cc([N+](=O)[O-])ccc1NNC(=O)Nc1ccc(Cl)c(Cl)c1	24.8	20.9	63.0	23.7	37.7*	-6.0
Cc1ccc(OCC(=O)Nc2ccc([N+](=O)[O-])cn2)cc1C	-7.5	4.3	17.8	-4.8	41.6*	-1.6
COCCCn1c(=NC(C)=O)c(C#N)cc2c(=O)n3cccc(C)c3nc21	-4.0	-35.4	23.1	-1.1	-22.2	-4.6
COC(=O)c1c(-c2ccc(S(C)(=O)=O)cc2)sc2ccc(OC)cc12	6.3	49.2*	2.6	8.7	-12.3	·
C/C=C/C(=O)N1c2ccc(C)cc2C(C)=CC1(C)C	-7.5	-45.6	17.1	1.7	3.7	-13.3
CCN1CCN(c2cc(N3CCN(C(=O)c4ccco4)CC3)c3c4c(onc24)-c2ccccc2C3=O)CC1	-26.3	·	69.0*	·	-20.2	6.5
CCOC(=O)c1c(SCCN2CCCCC2)n(-c2ccccc2)c(=S)n(-c2ccccc2)c1=O	·	3.8	·	0.2	·	·
Cc1cc(OCC(O)CN(C)C(=O)C(C)Oc2ccccc2)ccc1Cl (centres undefined)	12.2	-23.9	48.0*	1.6	-13.9	15.0
CCOc1cc(/C=C(/C#N)c2nc3ccccc3[nH]2)ccc1OCc1ccc(C(=O)O)o1	-11.4	-18.4	4.2	-0.3	-3.3	-0.5
CCc1nc2c(OCc3ccc(F)c(F)c3)cccn2c1N(C)C(=O)c1ccncc1	·	5.1	·	1.7	·	·
C[C@H](CO)N1C[C@H](C)[C@@H](CN(C)C(=O)c2ccccn2)Oc2cc(Br)ccc2S1(=O)=O	·	-11.4	·	2.3	·	·
COC(=O)[C@@]12C[C@@H](CC(=O)NCc3cccc(C(F)(F)F)c3)C(=O)N(CCc3ccc(OC)c(OC)c3)C1=CCC(C)(C)C2	·	57.6*	·	7.7	·	·
Cc1cc(NC(=O)c2ccc([N+](=O)[O-])cc2)n(CCC#N)n1	-3.9	-1.4	46.5*	-0.9	8.6	-6.2
Clc1cccc(Cl)c1/C=N\Nc1nccs1	-26.4	-5.1	20.8	5.3	-6.1	-5.8
COc1ccccc1-c1cnc(C(O)c2ccc(C)cc2C)[nH]1 (centres undefined)	·	-4.8	·	2.3	·	·
CCn1c(-c2ccccc2)c[nH]c1=S	-19.0	-18.0	15.9	-1.6	-7.9	2.4
Cc1cc2c(cc1C)CSC(c1ccccc1O)SC2	21.1	66.0*	19.4	28.4	59.3*	-2.5
Cc1cc(NC(=O)c2c(F)cccc2Cl)n(-c2nc3ccccc3[nH]2)n1	-17.5	50.2*	27.9	5.6	-4.1	-2.8
Cc1cccc(N(C)C(=O)CCS(=O)(=O)c2cccc3nonc23)c1	-16.0	-7.8	51.9*	7.2	-16.4	-10.6
Cc1ccc2c(c1)sc(-c1ccc(N(C)C)cc1)[n+]2C	9.6	14.1	39.6*	1.3	41.9*	18.6
CCc1cc2c(nc1CC)CCCN2Cc1ccccc1C(F)(F)F	·	-16.3	·	-0.8	·	·
SMILES	OX1R antag-1	TAAR1 antagonist	OX1R antag-2	TAAR1 agonist	CHO parental Ca	GPR7 antag
COc1cccc2c(=O)cc(C)n(CC(=O)Nc3ccc(C)c(C)c3)c12	-0.9	3.2	49.3*	7.5	47.4*	15.4
CCN1C(=O)C(CC(=O)Nc2ccc(OC)cc2)N(CCc2ccc(OC)cc2)C1=S (centres undefined)	10.7	51.5*	0.3	27.9	-23.6	1.7
CN=C1C([N+](=O)[O-])=CC=C2C1=NC1(CCCCC1)N2O	-7.0	15.7	49.6*	-2.4	-3.9	-10.1
COc1ccc(OC)c(C(=O)CN2C(=O)C(=O)N(C3CCCC3)C2=O)c1	-10.0	-9.9	3.1	2.4	-18.6	·
COC(=O)C1=C(C)N(Cc2ccc(C(F)(F)F)cc2)C(=NCc2ccc(C(F)(F)F)cc2)NC1c1ccccc1C(F)(F)F (centres undefined)	·	-31.1	·	3.0	·	·
COc1ccc(N2CCN(C(=O)/C=C/[C@H]3O[C@@H](n4ccc(=O)[nH]c4=O)[C@H](O)[C@@H]3O)CC2)cc1	·	-0.7	·	-0.5	·	·
Cc1nc2ccc3[nH]snc3c2n1	5.0	-1.2	51.9*	5.9	4.1	-0.4
COC(=O)[C@H](C)N(Cc1ccc(Cl)c(Cl)c1)S(=O)(=O)CCN1CCCC1	-20.3	-4.7	7.4	2.7	-14.8	·
Cc1cc(C)n(C(=O)/C(C#N)=N/Nc2cc(Cl)cc(Cl)c2)n1	58.8*	·	59.5*	·	74.9*	5.2
C[n+]1c(-c2ccccc2)sc([S-])c1-c1ccccc1	-23.4	-13.6	15.1	-1.6	39.5*	·
O=C(Nc1cccc2c1CCCC2)c1ccccc1Cl	-23.6	-17.6	3.9	3.8	-7.8	-23.6
CCOC(=O)C(Cc1ccccc1)NC(=O)CCCC(=O)c1ccccc1 (centres undefined)	11.2	-7.8	16.1	0.7	47.3*	20.8
O=S1(=O)N[C@H](Cc2ccccc2)COc2cccc(N3CCSCC3)c21	·	7.2	·	0.2	·	·
CC(C)N(Cc1ccccc1)C(=O)CN1c2cccc3cccc(c23)S1(=O)=O	-5.8	24.1	38.9*	4.2	-27.2	·
CCc1nnc(N/N=C/c2cc(C)c(C)cc2C)n1N	·	12.6	·	1.3	·	-11.0
O=C(COC(=O)c1ccc(F)c([N+](=O)[O-])c1)NC(=O)NCc1ccccc1	-1.3	-2.6	33.0*	5.5	-3.4	·
CN(C)CCCN1CC(=O)N2CCc3ccc(Br)cc3C2CC1=O (centres undefined)	·	-20.4	·	0.6	·	·
OC(CNC1CCCCC1)CON=C1CCSc2c(Cl)cccc21 (centres undefined)	·	18.3	·	39.5*	·	·
COCCNC(=O)c1cc2ncc(Br)cn2n1	-11.3	-0.4	14.7	9.1	-3.9	-1.4
O=C(C1=C[C@H](c2csc3ccccc23)C[C@H](OCCCCO)O1)N1CCN(Cc2ccc3c(c2)OCO3)CC1	-23.0	60.3*	12.2	24.2	-13.5	0.7
O=C(c1ccco1)N(CCC(c1ccccc1)c1ccco1)Cc1ccc(F)cc1 (centres undefined)	4.0	·	0.5	·	6.1	17.4
CCCc1nnc(NC(=O)CN2C(=O)c3ccccc3C2=O)s1	-14.1	-12.0	-2.4	7.8	-18.0	-6.2
CCOC(=O)c1ccc(NC(=O)Cn2nnc(-c3ccccc3F)n2)cc1	-12.4	-24.2	23.4	6.5	-9.0	-2.8
Cc1cc(C)c(NC(=O)CNC(=O)c2cc(C3CC3)nc3c2cnn3C(C)C)c(C)c1	·	-2.2	·	5.1	·	·
COc1ccc(NC(=O)N(C)C[C@H]2Oc3c(NC(=O)Nc4ccc(C(F)(F)F)cc4)cccc3C(=O)N([C@H](C)CO)C[C@@H]2C)cc1	11.8	72.9*	19.6	30.9	-5.5	·
CCc1ccc(NC(=O)C2CCCN(S(=O)(=O)c3ccc4c(c3)CC(C)N4C(C)=O)C2)cc1 (centres undefined)	-30.5	-13.3	15.2	1.6	-12.8	-5.6
